Structures are written as SMILES. The source made the active and inactive calls.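 Rule for the calls, unless noted: active = visually confirmed hit in the image check and inhibition above 20%; inconclusive = visually confirmed hit but inhibition not above 20%; inactive = no visual hit in the image check.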

The nature of assay [1]: inhibitors of TNFa-induced NFkB p65 translocation, primary screen, imaging, HUVEC, MLSMR starter and 10KST1 sets (AID 438;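 active = inhibition above 20% together with a positive visual image hit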;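 note: compound added about 3h40 before a 20 min TNFalpha stimulation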;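 for inhibition: signal is the nuclear over cytoplasmic p65 intensity ratio per well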). The following applies: HUVEC TNFa-induced p65 nuclear translocation; cell count: measured here: nuclei count (cytotoxicity indicator), at 2.08 µM; inhibition: at 2 µM, stronger effect = higher value, 0% TNFa-plus-vehicle, 100% no-TNFa wells.
Assay [2] is described as follows: reduction of polyQ htt aggregates in cells – imaging, exon1htt(103Q)mCFP cells, high-content imaging, primary screen (AID 483;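 active = visual image review flags a hit and inhibition of aggregation exceeds 20%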;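 note: compound exposure lasted 3 days before fixation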;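 for nuclei count: percent of the per-plate median nuclei count of sample wells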). The following applies: exon1htt(103Q)mCFP cell line, aggregate imaging, at 2 µM; inhibition of aggregation: stronger effect = higher value; nuclei count: measured here: cell count, toxicity.
The nature of assay [3]: endothelial E-selectin expression blockers – imaging, HUVEC, immunofluorescence, MLSMR starter and 10KST1 sets, primary screen (AID 487).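 For inhibition: signal is fraction of cell area covered by stained E-selectin grains.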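 For nuclei count: 100% = median nuclei count of all wells on the same plate.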 The following applies: HUVEC TNFalpha-induced E-selectin immunofluorescence imaging, at 2 µM; inhibition: stronger effect = higher value; nuclei count: measured here: cell number, toxicity.
In assay [4] the target is Voltage-gated potassium channel subunit beta-2 (Rattus norvegicus) (UniProt P62483). Nature of the assay: inhibitors of rat Kvbeta2 reductase activity – biochemical, NADPH fluorescence, primary screen (AID 622;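 active = fluorescence slope higher than the sample average by over 3 SD, cut at about -0.22 in these data, passing the limit was not always enough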;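 note: slope of raw intensity against log time taken from 70 to 1610 s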). The following applies: recombinant KvBeta, 4-cyanobenzaldehyde reduction, at 10 µM, stronger effect = higher value.
Chain of Voltage-gated potassium channel subunit beta-2 (Rattus norvegicus) (P62483 whole entry, looked up): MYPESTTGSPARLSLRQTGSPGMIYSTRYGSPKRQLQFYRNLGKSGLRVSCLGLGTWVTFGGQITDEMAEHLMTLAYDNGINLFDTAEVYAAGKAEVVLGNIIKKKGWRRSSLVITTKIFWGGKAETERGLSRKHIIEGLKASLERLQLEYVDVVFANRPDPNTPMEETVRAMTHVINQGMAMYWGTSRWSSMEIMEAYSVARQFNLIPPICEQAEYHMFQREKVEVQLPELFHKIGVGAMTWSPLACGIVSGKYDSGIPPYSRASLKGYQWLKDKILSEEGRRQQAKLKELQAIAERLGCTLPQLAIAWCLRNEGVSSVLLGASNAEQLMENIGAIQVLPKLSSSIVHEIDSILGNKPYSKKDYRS
For assay [5] the target is unchanged. Nature of the assay: enhancers of rat Kvbeta2 NADPH turnover – biochemical, NADPH fluorescence, primary screen (AID 623;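 active = NADPH fluorescence slope more negative than the mean of all samples by about 3 SD, 99.7% confidence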;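 note: fluorescence intensity change per second fitted from 20 to 320 s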). The following applies: Recombinant KvBeta, NADPH fluorescence decrease slope, 10 min; at 10 µM; stronger effect = lower value.
The target of assay [6] is Muscarinic acetylcholine receptor M4 (Homo sapiens) (UniProt P08173). Put plainly: M4-linked GIRK flux change, two-sided – cell-based, HEK293 M4/GIRK, thallium flux, BTC-AM, M4 allosteric agonist project, primary screen (AID 625;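 active = fluorescence slope after compound addition differing from the mean of all tested samples at 99.7% confidence, mostly higher but some lower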;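 note: thallium influx through GIRK channels coupled to M4 in HEK293 cells with BTC-AM dye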). The following applies: at 10 µM, actives lie on both sides. An outline of the steps: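 Material: M4/GIRK1/GIRK2 stable HEK293 cell line. Medium: pH 7.3 thallium assay buffer. Dosing: single compound concentration, 10 µM final. Schedule: 1 h dye loading, 2 min kinetic read. Measured by: kinetic fluorescence with BTC-AM dye. Read-out: post-addition slope, 15–24 s, of baseline-normalized fluorescence. Benchmarks: carbachol and DMSO controls.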
Chain of Muscarinic acetylcholine receptor M4 (Homo sapiens) (P08173 whole entry, looked up): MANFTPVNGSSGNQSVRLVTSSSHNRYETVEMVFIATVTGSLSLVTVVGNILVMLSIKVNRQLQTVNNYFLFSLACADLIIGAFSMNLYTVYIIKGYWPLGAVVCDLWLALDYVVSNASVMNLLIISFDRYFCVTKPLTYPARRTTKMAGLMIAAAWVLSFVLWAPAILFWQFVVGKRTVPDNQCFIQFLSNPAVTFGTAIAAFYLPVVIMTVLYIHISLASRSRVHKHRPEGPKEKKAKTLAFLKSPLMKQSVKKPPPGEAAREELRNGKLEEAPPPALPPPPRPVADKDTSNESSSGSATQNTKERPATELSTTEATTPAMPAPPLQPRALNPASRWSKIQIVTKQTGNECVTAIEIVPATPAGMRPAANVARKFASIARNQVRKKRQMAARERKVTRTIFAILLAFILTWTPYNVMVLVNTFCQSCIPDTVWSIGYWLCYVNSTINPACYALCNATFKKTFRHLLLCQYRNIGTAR

Assay [7] can be described thus: blockers of RIG-like receptor reporter activation – cell-based, Sendai virus stimulus, luciferase, 10K MLSCN set, TLR/RLR signaling modifier project, primary screen (AID 602276;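 active = inhibition at or above 50% at 10 µM; inactive = inhibition below 50%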;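 note: firefly luciferase from ISG56 promoter only with Renilla not read in this screen; 0% = Sendai virus plus DMSO and 100% = medium plus DMSO without virus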). The following applies: HEK293 RL24 IRF3 luciferase reporter, at 10 µM, stronger effect = higher value.
Assay [8] in a line: TLR3 IRF3 reporter activation blockers – cell-based, poly I:C stimulus, luciferase, 10K MLSCN set, primary screen (AID 602277;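 active = inhibition of the reporter signal at or above 50%; inactive = inhibition below 50%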). The following applies: HEK293-TLR3 RL24 IRF3 luciferase reporter, at 10 µM, stronger effect = higher value.

What is called inhibition is the relative decrease from the control value, in per cent. Consider `CCCCNC(=O)c1cc(-c2ccc(F)cc2)on1`, for which, in assay [1], the cell count came out at 240. Moreover, the inhibition in assay [1] is -2.8% (inactive); in assay [3] it was -39.2% (inactive); in assay [7] it was -21.5% (inactive); in assay [8], -168% (inactive). For the same compound, the inhibition of aggregation in assay [2] is 5.2% (inactive). The nuclei count in assay [2] came out at 106%; in assay [3], 120%. For the same compound, the fluorescence slope in assay [4] was -0.483 (inactive); in assay [6], 0.00454 (inactive). In assay [5], the NADPH fluorescence slope is -3.3e-05 (inactive).

On to `CCn1c(=S)sc2nc(C)sc21`, for which the cell count in assay [1] amounted to 266. Besides, the inhibition is 1.3% (inactive) in assay [1], -38.4% (inactive) in assay [3], 13.4% (inactive) in assay [7] and 15% (inactive) in assay [8]. The inhibition of aggregation in assay [2] was -4.4% (inactive). In addition, the nuclei count in assay [2] stood at 76.2%; in assay [3], 124%. In addition, the fluorescence slope in assay [4] was -0.598 (inactive); in assay [6] it was 0.00458 (inactive). Besides, the NADPH fluorescence slope in assay [5] is 3.2e-06 (inactive).

In the case of `Cc1ccc(O)c(C(=O)c2cc(C#N)c(=O)n(CC3CCCO3)c2)c1` (stereo not drawn), the cell count in assay [1] was 449. Besides, the inhibition in assay [1] was -20.3% (inactive); in assay [3] it was 82.1% (active); in assay [7], 15% (inactive); in assay [8], 24.8% (inactive). Also, in assay [2], the inhibition of aggregation was 33.7% (active). Further, the nuclei count amounted to 70.1% in assay [2] and 53.1% in assay [3]. The fluorescence slope in assay [4] was -0.561 (inactive); in assay [6], 0.00669 (inactive). In addition, in assay [5], the NADPH fluorescence slope is -4.5e-05 (inactive).

As to `Cc1ccc(NC(=O)c2ccc(NS(=O)(=O)c3c(C)noc3C)cc2)cc1C`, the cell count in assay [1] turned out to be 319. For the same compound, the inhibition in assay [1] is -15.8% (inactive); in assay [3], -49.9% (inactive); in assay [7], 6.15% (inactive); in assay [8], 9.64% (inactive). The inhibition of aggregation in assay [2] is -9.9% (inactive). The figures for the nuclei count in assay [2] and in assay [3] were 94.1% and 110%, respectively. For the same compound, the fluorescence slope was -0.48 (inactive) in assay [4] and 0.00475 (inactive) in assay [6]. The NADPH fluorescence slope in assay [5] was -0.000226 (inactive).

For `CN(CC(=O)Nc1ccncc1)S(=O)(=O)c1ccccc1`, the cell count in assay [1] turned out to be 351. Also, the inhibition is 4.9% (inactive) in assay [1], -141% (inactive) in assay [3], 14.3% (inactive) in assay [7] and 2.23% (inactive) in assay [8]. The inhibition of aggregation in assay [2] is 11.1% (inactive). Besides, the nuclei count in assay [2] stood at 108%; in assay [3], 148%. Besides, the fluorescence slope in assay [4] was -0.432 (inactive); in assay [6] it was 0.00615 (inactive). Moreover, the NADPH fluorescence slope in assay [5] was -7.6e-05 (inactive).

Take `O=C1CC(c2ccco2)CC(O)=C1C=NCCN1CCNCC1` (stereo not drawn): in assay [1], the cell count turned out to be 315. Moreover, the inhibition was -8.1% (inactive) in assay [1], -35% (inactive) in assay [3], 22.6% (inactive) in assay [7] and 31.6% (inactive) in assay [8]. Besides, the inhibition of aggregation in assay [2] was -0.5% (inactive). Further, the results for the nuclei count in assay [2] and in assay [3] were 114% and 122%, respectively. In addition, the fluorescence slope in assay [4] is -0.595 (inactive); in assay [6], 0.00594 (inactive). In assay [5], the NADPH fluorescence slope was 9e-06 (inactive).

As to `COc1ccccc1-c1coc2c(CN3CCN(CCO)CC3)c(O)ccc2c1=O`, in assay [1], the cell count was determined as 615. The inhibition was -0.2% (inactive) in assay [1], -16% (inactive) in assay [3], 12.9% (inactive) in assay [7] and 5.54% (inactive) in assay [8]. Moreover, the inhibition of aggregation in assay [2] is -9.4% (inactive). Besides, the results for the nuclei count in assay [2] and in assay [3] were 102% and 105%, respectively. Besides, the fluorescence slope was -0.027 (active) in assay [4] and 0.0043 (inactive) in assay [6]. Besides, the NADPH fluorescence slope in assay [5] is 5.8e-06 (inactive).

As to `Cc1cc(NC(=O)CSc2nnc(C3CC3)n2C)no1`, the cell count in assay [1] came to 296. The inhibition was 1.1% (inactive) in assay [1], -26.7% (inactive) in assay [3], 8.69% (inactive) in assay [7] and 16.1% (inactive) in assay [8]. Moreover, the inhibition of aggregation in assay [2] is 15.4% (inactive). Further, the nuclei count in assay [2] came out at 96.8%; in assay [3], 93.5%. The fluorescence slope in assay [4] was -0.55 (inactive); in assay [6], 0.00523 (inactive). In assay [5], the NADPH fluorescence slope was -7.5e-05 (inactive).

Consider `COc1ccc(-c2nnc3ccc(SC(C(C)=O)C(C)=O)nn23)cc1OC`, for which, in assay [1], the cell count turned out to be 605. Moreover, the inhibition in assay [1] is -17% (inactive); in assay [3] it was -47.2% (inactive); in assay [7], 13.7% (inactive); in assay [8], 13.4% (inactive). Besides, the inhibition of aggregation in assay [2] is 14.3% (inactive). The nuclei count was 100% in assay [2] and 94% in assay [3]. Moreover, the figures for the fluorescence slope in assay [4] and in assay [6] were -0.348 (inactive) and 0.00579 (inactive), respectively. Also, in assay [5], the NADPH fluorescence slope was -5.5e-05 (inactive).

Regarding `Cc1ccccc1CSCC(=O)c1c(N)n(C)c(=O)n(C)c1=O`, the cell count in assay [1] stood at 395. The inhibition in assay [1] is 2.8% (inactive); in assay [3], 34.1% (inactive); in assay [7] it was -5.02% (inactive); in assay [8], -20.8% (inactive). In assay [2], the inhibition of aggregation is -5.9% (inactive). The nuclei count was found to be 96.5% in assay [2] and 103% in assay [3]. Also, the fluorescence slope in assay [4] was -0.475 (inactive); in assay [6] it was 0.00961 (inactive). Also, the NADPH fluorescence slope in assay [5] was 3.9e-05 (inactive).

As for `CN1CC[n+]2cnc3ccccc3c21`, the cell count in assay [1] was determined as 600. Further, the inhibition in assay [1] is 1.2% (inactive); in assay [3] it was -9.4% (inactive); in assay [7], 16.8% (inactive); in assay [8] it was 19.3% (inactive). In addition, the inhibition of aggregation in assay [2] is -17.8% (inactive). Moreover, the nuclei count was 103% in assay [2] and 122% in assay [3]. In addition, the fluorescence slope was -0.585 (inactive) in assay [4] and 0.00403 (inactive) in assay [6]. Further, the NADPH fluorescence slope in assay [5] is -8.5e-05 (inactive).

As for `COc1ccc(-c2ccc(-c3nnc(-c4ccncc4)o3)cc2)cc1`, the cell count in assay [1] was found to be 379. Besides, the inhibition was -7.7% (inactive) in assay [1], -76.9% (inactive) in assay [3], -14.4% (inactive) in assay [7] and -28.2% (inactive) in assay [8]. In assay [2], the inhibition of aggregation was 5.3% (inactive). Moreover, the nuclei count in assay [2] was 103%; in assay [3], 99.2%. For the same compound, the fluorescence slope in assay [4] was -0.501 (inactive); in assay [6], 0.00505 (inactive). In assay [5], the NADPH fluorescence slope is -3.5e-05 (inactive).

Take `Cc1ccc(C)c(Cn2c(=O)n(CCC(=O)NCc3ccco3)c(=O)c3sccc32)c1`: in assay [1], the cell count was 506. Further, the inhibition is -4.5% (inactive) in assay [1], 17.2% (inactive) in assay [3], 19.5% (inactive) in assay [7] and 16.1% (inactive) in assay [8]. For the same compound, the inhibition of aggregation in assay [2] is 3.9% (inactive). The figures for the nuclei count in assay [2] and in assay [3] were 95.3% and 93.3%, respectively. For the same compound, the fluorescence slope in assay [4] is -0.572 (inactive); in assay [6], 0.00734 (inactive). Besides, the NADPH fluorescence slope in assay [5] was -5.2e-06 (inactive).

Values taken from PubChem BioAssay.
